This is a sample that favours compounds with a hit; in the whole collection about 3.5% have one here.
RGS4 block = human RGS4 inhibition; P49798; HEK293 M3R/RGS4 inducible, Fluo-4 calcium flux; active compounds read high; triggered by carbachol at its EC20; B-score at 10 µM; 0.45% of 310,000 active;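 active means B-score, a plate-corrected calcium signal, over three deviations above library mean, with baseline fluorescence within five deviations of library mean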;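 further: RGS4 expression induced by doxycycline in cells with stable M3 receptor; B-score is computed from the integrated fluorescence ratio over baseline after carbachol; higher B-score means a larger calcium signal and so more RGS4 inhibition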
Target sequence (P49798 whole entry, looked up): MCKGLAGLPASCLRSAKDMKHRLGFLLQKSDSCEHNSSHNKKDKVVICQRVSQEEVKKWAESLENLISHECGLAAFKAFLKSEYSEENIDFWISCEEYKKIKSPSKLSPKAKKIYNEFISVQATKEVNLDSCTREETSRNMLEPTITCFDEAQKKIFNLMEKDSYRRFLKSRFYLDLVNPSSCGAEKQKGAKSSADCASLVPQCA
MrgX1 PAM = human MrgX1 positive allosteric modulation, primary screen; MrgX1-HEK293, Fluo-4 calcium flux, FDSS; active compounds read high; B-score at 10 µM; 0.63% of 310,000 active;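 active means plate-corrected calcium response at least 3 library SD above typical, normal starting fluorescence, not activating the receptor alone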;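 further: compound read alongside a low EC10 to EC30 dose of BAM8-22 agonist; peak minus trough fluorescence over baseline measured at the second addition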
Target sequence (Q96LB2 whole entry, looked up): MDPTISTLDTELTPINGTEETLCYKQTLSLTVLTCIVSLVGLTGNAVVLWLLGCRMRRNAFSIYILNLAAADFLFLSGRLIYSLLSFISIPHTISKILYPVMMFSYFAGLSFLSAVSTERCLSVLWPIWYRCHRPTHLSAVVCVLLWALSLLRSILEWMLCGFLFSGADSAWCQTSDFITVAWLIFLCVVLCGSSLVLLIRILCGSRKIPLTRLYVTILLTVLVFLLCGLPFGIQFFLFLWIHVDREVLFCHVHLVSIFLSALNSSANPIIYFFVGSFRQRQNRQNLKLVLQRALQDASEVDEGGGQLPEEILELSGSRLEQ
RGS4 pot = potentiators or activators of RGS4 | HEK293 M3R/inducible RGS4, carbachol calcium flux Fluo4; active compounds read low | B-score at 10 µM | 0.92% of 310,000 active;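 active means B-score of the integrated calcium signal more than 4 SD below the library mean, with starting fluorescence not abnormally high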;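 further: negative B-score means reduced calcium response which marks RGS4 activation or potentiation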
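Test system: HEK293 cells with stable M3R and inducible RGS4; also added: carbachol at ECmax as muscarinic agonist stimulus; schedule: dye loading 30 min 37 °C, buffer rest 30 min RT; technique: kinetic calcium fluorescence imaging with Fluo4-AM dye, 2 µM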
MrgX1 antagonist = antagonists of human MrgX1 receptor; AID 588676; MRGX1-HEK293 calcium flux, Fluo-4, BAM8-22 antagonism; active compounds read low; Q96LB2; B-score at 10 µM; 1.3% of 310,000 active;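 active means calcium-response B-score plate-corrected more than 3 library SD below zero, starting fluorescence within 5 deviations, no agonist response on first addition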;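 further: peak minus trough fluorescence over baseline after final BAM8-22 challenge near maximal dose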
MrgX1 agonist = activates human MrgX1 receptor signaling; Q96LB2; MrgX1-HEK293 cells, Fluo-4 calcium fluorescence, agonist mode; active compounds read high; B-score at 10 µM; 0.44% of 310,000 active;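 active means calcium response B-score plate-corrected fluorescence ratio at least 3 library SD, with starting fluorescence B-score inside 5 SD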
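Material – MrgX1-expressing HEK293 cells · Input – 15,000 cells seeded per well · Dosing – compound as first of three additions · Times – overnight seeding, then 1 h dark dye loading · Measured by – kinetic Fluo-4 NW fluorescence of intracellular calcium · Read-out – B-scored fluorescence response ratio · Benchmarks – positive and negative control wells on each plate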
RGS4 act valid = RGS4 activation, validation assay. shares compounds with RGS4 pot. HEK293 M3R/RGS4 inducible, carbachol calcium flux Fluo4. inhibition, % at 10 µM. 89% of 1,100 active;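 active means inhibition above 3 SD of the buffer control wells, cut at about 41% in these data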;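 further: signal is the integrated peak-minus-minimum Fluo4 fluorescence over baseline ratio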
M3R Ca counter = counter-screen for RGS4 activators: effect in non-induced cells. shares compounds with RGS4 pot. HEK293 M3R non-induced RGS4, Fluo4 calcium flux; after carbachol challenge at its EC90. 82% of 1,100 active. inhibition, % at 10 µM;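 active means inhibition exceeding 3 SD of buffer-only control wells, cut at about 26% in these data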;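 further: percent drop in integrated peak-minus-baseline over baseline Fluo4 ratio after carbachol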
Of the large screens only hits and unclear results are named; the others gave an inactive call (follow-up assays come after a bar, where shown); ! = not active in a repeat.

O=C(CNC(=O)c1ccc(Br)o1)NNC(=O)c1ccccc1F	none
CCc1ccc(C(=O)C(C)OC(=O)c2nc3nc(C)cc(C)n3n2)cc1 (stereo unspecified)	none
O=C(CCNC(=O)c1ccccc1Cl)NC1=NCCS1	none
COc1ccc(/C=C(\C#N)C(=O)OCC(=O)NC2CC2)cc1	none
CCN(CC)CCNC(=O)c1ccc2c(=O)n(C3CCCC3)c(=S)[nH]c2c1	RGS4 pot -8.4 | RGS4 act valid 92 | M3R Ca counter 73
CCOC(=O)CCN1C(=O)c2ccccc2Sc2ncccc21	none
Cc1sc2nc(SCC(=O)NCc3ccco3)n(C)c(=O)c2c1C	none
CN1CCN(C(=O)CSc2nc(-c3cccs3)cc(-c3cccs3)c2C#N)CC1	none
CNc1nc(-c2ccccc2)[n+](-c2ccc(C)cc2)s1	RGS4 pot -13.9 | RGS4 act valid 97.0 | M3R Ca counter 93.3
CC(=O)Nc1ccc(CN2CCN(C3CCCC3)C(CCO)C2)cc1 (stereo unspecified)	RGS4 pot -8.01 | RGS4 act valid 88.0 | M3R Ca counter 51.8
FC(F)(F)c1cccc(CNC(=S)Nc2ccccc2)c1	none
Cc1cc(C)c(S(=O)(=O)NC2CC3CCC2C3)c(C)c1 (stereo unspecified)	none
CCc1ccc(/C=C2\Oc3c(ccc(O)c3CN3CCN(CCO)CC3)C2=O)cc1	none
CC(=O)Nc1ccc(S(=O)(=O)/N=C2/NC(=O)/C(=C\c3ccco3)S2)cc1	none
CN(C)CCCNC(=O)N1c2ccccc2Sc2ccccc21	RGS4 pot -11.3 | RGS4 act valid 92.0 | M3R Ca counter 90.8
O=C(O)c1ccccc1NS(=O)(=O)c1ccc(NNC(=S)Nc2ccc(OC(F)F)cc2)c([N+](=O)[O-])c1	RGS4 pot -12 (no result: MrgX1 PAM, MrgX1 antagonist, MrgX1 agonist) | RGS4 act valid inactive | M3R Ca counter inactive
Oc1ccc2ccccc2c1/C=N/Nc1ccccc1	none
CC(C)C(O)(CC#CCN1CCCC1)c1ccccc1 (stereo unspecified)	RGS4 pot -9.2 | RGS4 act valid 92 | M3R Ca counter 44
O=C(Nc1cccc2ccccc12)NC1CCCCC1O (stereo unspecified)	none
Cc1c(C=Nc2ccc(S(=O)(=O)N(C)C)cc2)c(O)[nH]c(=O)c1C#N	none
CC(=O)/C(C(=N)N1CCN(C(c2ccccc2)c2ccccc2)CC1)=C(\C)O	RGS4 pot -9.24 | RGS4 act valid 81.0 | M3R Ca counter 83.8
COc1ccccc1N(Cc1cc2cccc(C)c2[nH]c1=O)C(=O)C(C)C	none
COC(=O)C(NC(=O)COc1ccccc1)(Nc1nc2c(s1)CCCC2)C(F)(F)F (stereo unspecified)	RGS4 pot -12 | RGS4 act valid 80 | M3R Ca counter 33
COc1ccc(OC)c(N(CC(=O)NCCSCc2ccc(C)cc2)S(C)(=O)=O)c1	none
CC(C)[C@H](NC(=O)[C@@H]1CSC2c3ccccc3C(=O)N21)C(=O)NCc1ccncc1 (stereo partly specified)	none
CC(c1ccc(F)cc1)n1c(Cn2ncc3ccccc3c2=O)n[nH]c1=S (stereo unspecified)	none
CCOC(=O)N1CCC(N2CCN(C3CCCC3)C(CCO)C2)CC1 (stereo unspecified)	RGS4 pot -10.2 | RGS4 act valid 89.0 | M3R Ca counter 58.8
CSc1ccc(C(=O)C2CCCN(Cc3ccc(N4CCNC4=O)cc3)C2)cc1 (stereo unspecified)	RGS4 pot -7.95 | RGS4 act valid 91.0 | M3R Ca counter 57.3
COC(=O)CSc1nc(SCc2ccccc2Cl)nc2c1CCCC2	RGS4 pot -8.01 | RGS4 act valid 47.5 | M3R Ca counter 83.8
O=S(=O)(Nc1nc2ccccc2[nH]1)c1ccccc1	RGS4 pot -8.2 | RGS4 act valid 91 | M3R Ca counter 39
COC(=O)c1ccc(CNC(=O)CSc2nc3sc(C)c(C)c3c(=O)n2C)o1	RGS4 pot -8.15 | RGS4 act valid 50.5 | M3R Ca counter inactive
Cc1ccc(OCC(=O)O/N=C(\N)Cc2ccc([N+](=O)[O-])cc2)cc1C	RGS4 pot -11 | RGS4 act valid inactive | M3R Ca counter inactive
Cc1cnc(NC(=O)C2=C(O)c3ccccc3S(=O)(=O)N2C)s1	RGS4 pot -9.47! | RGS4 act valid inactive | M3R Ca counter inactive
CC(C)C(O)(C#CCN1CCCCCC1)c1ccccc1 (stereo unspecified)	RGS4 pot -11 | RGS4 act valid 94 | M3R Ca counter 87
CCN(CC)CC#CC(O)(c1ccccc1)c1ccccc1	RGS4 pot -13 | RGS4 act valid 94 | M3R Ca counter 92
COc1ccccc1-n1cnnc1SCc1csc(-c2ccccc2)n1	none (no result: RGS4 block, RGS4 pot)
O=C(CCC1CCCN(C2C3CC4CC(C3)CC2C4)C1)NCc1ccc(F)c(F)c1 (stereo unspecified)	RGS4 pot -7.66 | RGS4 act valid 81.0 | M3R Ca counter 45.3
Cc1nc(SCC(=O)N2CCN(c3ccccc3)CC2)c2oc3ccccc3c2n1	RGS4 pot -9.3 | RGS4 act valid 80.0 | M3R Ca counter inactive
CC(C)CNCC(=O)N1c2ccccc2Sc2ccccc21	RGS4 pot -8 | RGS4 act valid 86 | M3R Ca counter 50
Cc1c(C(=O)N2CCN(c3ccc(F)cc3)CC2)sc2ncnc(N3CCN(c4ccccn4)CC3)c12	RGS4 pot -8.9 | RGS4 act valid 92.0 | M3R Ca counter 83.8
CCN(CC)CCSc1nnc2c3cc(C)ccc3n(Cc3ccccc3)c2n1	RGS4 pot -10.8 | RGS4 act valid 93.0 | M3R Ca counter 85.3
O=C(c1ccc2c(c1)OCO2)C1CCCN(Cc2c(F)ccc(F)c2F)C1 (stereo unspecified)	RGS4 pot -7.86 | RGS4 act valid 92.5 | M3R Ca counter 57.8
CCc1cc2c(=O)[nH]c(N3CCCC3)nc2s1	none
Cc1cccc(-c2cc(C(=O)Nc3cccnc3)c3ccccc3n2)c1	RGS4 pot -9.5 | RGS4 act valid 56 | M3R Ca counter inactive
CC(C)CC(c1nnnn1Cc1cccs1)N1CCN(c2nc3ccccc3s2)CC1 (stereo unspecified)	RGS4 pot -11.5 | RGS4 act valid 92.5 | M3R Ca counter 70.8
COc1ccc(N(C(=O)c2snc(C(N)=O)c2N)C(C(=O)NCC2CCCO2)c2ccc(C)o2)cc1OC (stereo unspecified)	none
Cc1nc(-c2noc(-c3ccccc3Cl)n2)c(C(F)(F)F)o1	RGS4 pot -8.6 | RGS4 act valid inactive | M3R Ca counter inactive
CN(C)Cc1ccccc1CCc1ccccc1	RGS4 pot -8.27 | RGS4 act valid 78.0 | M3R Ca counter 41.8

Screening data from PubChem.
